Values after ≈ are worked out from the molar mass of the structure shown.

Common to all, as to format: functional
In test [1] the test system is Streptococcus pneumoniae. Put plainly: Antibacterial activity against constitutive macrolide-lincosamide-streptogramin-resistant Streptococcus pneumoniae after 16 to 22 hrs by broth microdilution method. In a few lines: (§1)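 Two-fold serial dilutions in microdilution trays, following the CLSI dilution standard for aerobic bacteria. Medium was Mueller–Hinton broth with 5% horse serum for streptococci. Stocks were made at 5 mg/ml in DMF. Inoculum came from a direct colony suspension adjusted by turbidity to about 5 × 10⁴ CFU/well final. Incubation was at 35 °C for 16–22 h. MIC is the lowest concentration completely inhibiting growth (99% inhibition).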

Test [2] relates to Streptococcus pneumoniae. As to the kind of experiment: Antibacterial activity against erythromycin-susceptible Streptococcus pneumoniae after 16 to 22 hrs by broth microdilution method. In a few lines: (§2)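 Streptococci tested by CLSI broth microdilution in Mueller–Hinton broth with 5% horse serum, using two-fold serial dilutions. Compounds were dissolved in DMF at 5 mg/ml (stock). Inoculum was a turbidity-adjusted direct colony suspension giving about 5 × 10⁴ CFU/well. Trays were held at 35 °C for 16–22 h. MIC is the lowest concentration completely inhibiting growth (99%).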

The test system of test [3] is Streptococcus pyogenes. Put plainly: Antibacterial activity against efflux-mediated macrolide-resistance Streptococcus pyogenes after 16 to 22 hrs by broth microdilution method. In short, it runs like this:
as §1

For a further test, the system named is Moraxella catarrhalis. Put plainly: Antibacterial activity against Moraxella catarrhalis ATCC 23246 after 16 to 22 hrs by broth dilution method. In a few lines: (§3)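 Broth microdilution per the CLSI approved standard (sixth edition), using two-fold serial dilutions of compound in Mueller–Hinton broth. Stocks at 5 mg/ml in DMF. Inoculum came from a direct colony suspension adjusted by turbidity to about 5 × 10⁴ CFU/well final. Trays were incubated at 35 °C for 16–22 h. MIC is the lowest concentration completely inhibiting growth (99% inhibition).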

For test [4], the system named is Streptococcus pneumoniae. Put plainly: Antibacterial activity against efflux-mediated macrolide-resistant Streptococcus pneumoniae after 16 to 22 hrs by broth microdilution method. In short, it runs like this:
as §1

The test system of a further test is Enterococcus faecalis. As to the kind of experiment: Antibacterial activity against Enterococcus faecalis ATCC 29212 after 16 to 22 hrs by broth dilution method. In a few lines: as §3
The test system of another test is Haemophilus influenzae. As to the kind of experiment: Antibacterial activity against Haemophilus influenzae ATCC 49247 after 16 to 22 hrs by broth dilution method. In short, it runs like this:
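Microdilution trays following the CLSI standard, with two-fold serial dilutions in supplemented broth suited to H. influenzae. DMF stocks at 5 mg/ml. Inoculum prepared from a turbidity-adjusted direct colony suspension to about 5 × 10⁴ CFU/well final. Incubated at 35 °C for 16–22 h. MIC is the lowest concentration giving complete (99%) growth inhibition.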

Test [5] has as its system Streptococcus pyogenes. Put plainly: Antibacterial activity against inducible macrolide-lincosamide-streptogramin-resistant Streptococcus pyogenes 16 to 22 hrs by broth microdilution method. In short, it runs like this: as §1
The subject of test [6] is Streptococcus pyogenes. As to the kind of experiment: Antibacterial activity against erythromycin-susceptible Streptococcus pyogenes after 16 to 22 hrs by broth microdilution method. In a few lines:
as §2

For the next test, the system named is Escherichia coli. Put plainly: Antibacterial activity against Escherichia coli ATCC 25922 after 16 to 22 hrs by broth dilution method. In a few lines:
as §3

The subject of a further test is Staphylococcus aureus. Put plainly: Antibacterial activity against Staphylococcus aureus ATCC 29213 after 16 to 22 hrs by broth microdilution method. In a few lines:
as §3

As to `CC[C@H]1OC(=O)[C@H](C)[C@@H](O[C@H]2C[C@@](C)(OC)[C@@H](O)[C@H](C)O2)[C@H](C)[C@@H](O[C@@H]2O[C@H](C)C[C@H](N(C)C)[C@H]2O)[C@](C)(O)C[C@@H](C)CN(CCCNC(=S)NCc2ccccc2)[C@H](C)[C@@H](O)[C@]1(C)O`, the MIC was 64 µg/mL (≈ 68 µM) against Streptococcus pneumoniae [1]; no more than 0.125 µg/mL against Streptococcus pneumoniae [2]; 4 µg/mL (≈ 4.25 µM) against Streptococcus pyogenes [3]; 1 µg/mL (≈ 1.06 µM) in the test with Moraxella catarrhalis; 8 µg/mL (≈ 8.5 µM) against Streptococcus pneumoniae [4]; 8 µg/mL (≈ 8.5 µM) against Enterococcus faecalis. The MIC is 2 µg/mL (≈ 2.12 µM) with Haemophilus influenzae; 4 µg/mL (≈ 4.25 µM) against Streptococcus pyogenes [5]; no more than 0.125 µg/mL in the test on Streptococcus pyogenes [6]; 16 µg/mL (≈ 17 µM) in the test on Escherichia coli; 0.5 µg/mL (≈ 0.531 µM) against Staphylococcus aureus.
Turning to `CC[C@H]1OC(=O)[C@H](C)[C@@H](O[C@H]2C[C@@](C)(OC)[C@@H](O)[C@H](C)O2)[C@H](C)[C@@H](O[C@@H]2O[C@H](C)C[C@H](N(C)C)[C@H]2O)[C@](C)(O)C[C@@H](C)CN(CCCNC(=O)Nc2ccc3ccccc3c2)[C@H](C)[C@@H](O)[C@]1(C)O`, the MIC was 16 µg/mL (≈ 16.6 µM) against Streptococcus pneumoniae [1]; no more than 0.125 µg/mL in the test on Streptococcus pneumoniae [2]; 4 µg/mL (≈ 4.16 µM) in the test with Streptococcus pyogenes [3]; 0.25 µg/mL (≈ 0.26 µM) with Moraxella catarrhalis; 4 µg/mL (≈ 4.16 µM) in the test on Streptococcus pneumoniae [4]; 8 µg/mL (≈ 8.32 µM) in the test on Enterococcus faecalis. Also, the MIC was 2 µg/mL (≈ 2.08 µM) in the test with Haemophilus influenzae; 2 µg/mL (≈ 2.08 µM) against Streptococcus pyogenes [5]; no more than 0.125 µg/mL against Streptococcus pyogenes [6]; 16 µg/mL (≈ 16.6 µM) in the test on Escherichia coli; 1 µg/mL (≈ 1.04 µM) in the test with Staphylococcus aureus.
On to `CC[C@H]1OC(=O)[C@H](C)[C@@H](O[C@H]2C[C@@](C)(OC)[C@@H](O)[C@H](C)O2)[C@H](C)[C@@H](O[C@@H]2O[C@H](C)C[C@H](N(C)C)[C@H]2O)[C@](C)(O)C[C@@H](C)CN(C)[C@H](C)[C@@H](O)[C@]1(C)O` [AZITHROMYCIN], for which the MIC in the test with Streptococcus pneumoniae [1] was 64 µg/mL (≈ 85.4 µM); in the test with Streptococcus pneumoniae [2] it was no more than 0.125 µg/mL; with Streptococcus pyogenes [3], 4 µg/mL (≈ 5.34 µM); against Moraxella catarrhalis, no more than 0.125 µg/mL; with Streptococcus pneumoniae [4], 8 µg/mL (≈ 10.7 µM); against Enterococcus faecalis, 8 µg/mL (≈ 10.7 µM). The MIC in the test on Haemophilus influenzae was 1 µg/mL (≈ 1.34 µM); against Streptococcus pyogenes [5], 8 µg/mL (≈ 10.7 µM); in the test on Streptococcus pyogenes [6] it was no more than 0.125 µg/mL; in the test on Escherichia coli it was 2 µg/mL (≈ 2.67 µM); in the test on Staphylococcus aureus, 0.5 µg/mL (≈ 0.668 µM).
For the molecule `CC[C@H]1OC(=O)[C@H](C)[C@@H](O[C@H]2C[C@@](C)(OC)[C@@H](O)[C@H](C)O2)[C@H](C)[C@@H](O[C@@H]2O[C@H](C)C[C@H](N(C)C)[C@H]2O)[C@](C)(O)C[C@@H](C)CN(CCCNC(=S)NCCCc2ccccc2)[C@H](C)[C@@H](O)[C@]1(C)O`, the MIC against Streptococcus pneumoniae [1] was greater than 64 µg/mL; with Streptococcus pneumoniae [2], no more than 0.125 µg/mL; against Streptococcus pyogenes [3], 4 µg/mL (≈ 4.13 µM); against Moraxella catarrhalis it was 1 µg/mL (≈ 1.03 µM); against Streptococcus pneumoniae [4], 8 µg/mL (≈ 8.25 µM); in the test on Enterococcus faecalis it was 16 µg/mL (≈ 16.5 µM). In addition, the MIC is 2 µg/mL (≈ 2.06 µM) against Haemophilus influenzae; 4 µg/mL (≈ 4.13 µM) in the test with Streptococcus pyogenes [5]; no more than 0.125 µg/mL in the test on Streptococcus pyogenes [6]; 16 µg/mL (≈ 16.5 µM) against Escherichia coli; 0.5 µg/mL (≈ 0.516 µM) against Staphylococcus aureus.
`CC[C@H]1OC(=O)[C@H](C)[C@@H](O[C@H]2C[C@@](C)(OC)[C@@H](O)[C@H](C)O2)[C@H](C)[C@@H](O[C@@H]2O[C@H](C)C[C@H](N(C)C)[C@H]2O)[C@](C)(O)C[C@@H](C)CN(CCCNC(=O)Nc2ccccc2)[C@H](C)[C@@H](O)[C@]1(C)O`: the MIC with Streptococcus pneumoniae [1] was greater than 64 µg/mL; in the test on Streptococcus pneumoniae [2], no more than 0.125 µg/mL; against Streptococcus pyogenes [3] it was 16 µg/mL (≈ 17.6 µM); with Moraxella catarrhalis it was 2 µg/mL (≈ 2.19 µM); with Streptococcus pneumoniae [4] it was 16 µg/mL (≈ 17.6 µM); in the test with Enterococcus faecalis, 16 µg/mL (≈ 17.6 µM). In addition, the MIC against Haemophilus influenzae is 8 µg/mL (≈ 8.78 µM); in the test with Streptococcus pyogenes [5], 4 µg/mL (≈ 4.39 µM); in the test on Streptococcus pyogenes [6] it was no more than 0.125 µg/mL; against Escherichia coli, 8 µg/mL (≈ 8.78 µM); in the test with Staphylococcus aureus, 0.25 µg/mL (≈ 0.274 µM).
In the case of `CC[C@H]1OC(=O)[C@H](C)[C@@H](O[C@H]2C[C@@](C)(OC)[C@@H](O)[C@H](C)O2)[C@H](C)[C@@H](O[C@@H]2O[C@H](C)C[C@H](N(C)C)[C@H]2O)[C@](C)(O)C[C@@H](C)CN(CCCNC(=O)NCc2ccccc2)[C@H](C)[C@@H](O)[C@]1(C)O`, the MIC against Streptococcus pneumoniae [1] was greater than 64 µg/mL; against Streptococcus pneumoniae [2], no more than 0.125 µg/mL; in the test on Streptococcus pyogenes [3], 8 µg/mL (≈ 8.65 µM); with Moraxella catarrhalis it was 1 µg/mL (≈ 1.08 µM); against Streptococcus pneumoniae [4], 16 µg/mL (≈ 17.3 µM); in the test on Enterococcus faecalis, 16 µg/mL (≈ 17.3 µM). The MIC with Haemophilus influenzae is 2 µg/mL (≈ 2.16 µM); against Streptococcus pyogenes [5] it was 4 µg/mL (≈ 4.32 µM); in the test on Streptococcus pyogenes [6], no more than 0.125 µg/mL; against Escherichia coli it was 8 µg/mL (≈ 8.65 µM); with Staphylococcus aureus, 0.5 µg/mL (≈ 0.54 µM).

The record behind these values is ChEMBL document CHEMBL1153576, “Novel ureas and thioureas of 15-membered azalides with antibacterial activity against key respiratory pathogens” (Eur J Med Chem, 2009).
